Laboratory results published in ChEMBL document CHEMBL2057149 (J Med Chem, 2012).
pIC50, pKd, pKi: −log10 of the molar value. Activity calls are given as the source filed them. The calls are words filed in the database; no cut-off is given here.

Columns and labels:
[1] = system: HUVEC; test: Antiangiogenic activity in FGF2-stimulated HUVEC cells after 72 hrs by CellTiter assay; assay type: functional, cell-based; settings: Homo sapiens
[2] = system: Plasma; test: Anticoagulant activity in pooled human plasma assessed as activated partial thromboplastin time at 0.1 mg/ml; assay type: ADME, cell-free
Outline: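 APTT of pooled normal human plasma measured with compound at 0–100 μg/mL in PBS on a ball coagulameter, using unfractionated heparin as the reference. Normal range 26–36 s; coefficient of variation 2% at 36 s and 5–7% at 90 s or above. Values are the mean of two determinations.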

[3] = system: HMVEC; test: Antiangiogenic activity in FGF2-stimulated HMVEC cells after 72 hrs by CellTiter assay; assay type: functional, cell-based; settings: Homo sapiens
[4] = system: HMVEC; test: Antiangiogenic activity in FGF1-stimulated HMVEC cells after 72 hrs by CellTiter assay; assay type: functional, cell-based; settings: Homo sapiens
[5] = system: HUVEC; test: Antiangiogenic activity in HUVEC cells assessed as inhibition of tube formation at 10 uM after 18 hrs by matrigel assay; assay type: functional; settings: Homo sapiens
Outline: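 HUVECs (passage 4 or 5, 70–80% confluent) suspended at 4 × 10⁵/mL in EGM2 with all supplements except heparin, mixed 1:1 with compound (final 10, 50 or 100 μM) in triplicate. Plated on growth factor-reduced Matrigel for 18 h. Branching nodes joining ≥3 tubules counted manually by phase-contrast microscopy. Reported as % inhibition versus untreated cells.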

[6] = system: HMVEC; test: Antiangiogenic activity in VEGF-stimulated HMVEC cells after 72 hrs by CellTiter assay; assay type: functional, cell-based; settings: Homo sapiens
[7] = system: Plasma; test: Anticoagulant activity in pooled human plasma assessed as prolongation of the recalcification time at 0.1 mg/ml by Heptest assay; assay type: ADME, cell-free
Outline: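 Heptest clotting time in pooled normal human plasma; normal range 13–20 s. Values are the mean of two determinations.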

[8] = target: Vascular endothelial growth factor A (Homo sapiens) (UniProt P15692); test: Binding affinity to VEGF by surface plasmon resonance assay
[9] = target: T1, Heparanase (Homo sapiens, UniProt Q9Y251); test: Inhibition of human recombinant heparanase after 2 to 24 hrs by WST1 dye based fondaparinux assay
T1 sequence (Q9Y251 whole entry): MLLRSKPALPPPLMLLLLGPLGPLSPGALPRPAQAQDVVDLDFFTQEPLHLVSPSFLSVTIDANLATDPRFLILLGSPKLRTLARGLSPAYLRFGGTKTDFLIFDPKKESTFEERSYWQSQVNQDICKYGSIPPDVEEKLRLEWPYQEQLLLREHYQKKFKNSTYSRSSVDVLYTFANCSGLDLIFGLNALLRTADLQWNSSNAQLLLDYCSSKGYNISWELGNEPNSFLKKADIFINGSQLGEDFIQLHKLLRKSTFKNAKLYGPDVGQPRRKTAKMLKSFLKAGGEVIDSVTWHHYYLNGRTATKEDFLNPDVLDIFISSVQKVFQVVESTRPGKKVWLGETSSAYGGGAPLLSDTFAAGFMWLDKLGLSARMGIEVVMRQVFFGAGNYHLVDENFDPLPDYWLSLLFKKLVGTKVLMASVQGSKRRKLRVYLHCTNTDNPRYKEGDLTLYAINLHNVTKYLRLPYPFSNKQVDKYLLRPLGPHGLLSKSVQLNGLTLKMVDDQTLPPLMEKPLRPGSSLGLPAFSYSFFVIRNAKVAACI

[10] = target: Fibroblast growth factor 2 (Homo sapiens, UniProt P09038); test: Binding affinity to FGF-2 by surface plasmon resonance assay
Outline: (§1)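 Solution-affinity SPR on heparin-coated CM4 chips. FGF-1 measured in HBS-EP (10 mM HEPES pH 7.4, 150 mM NaCl, 3.0 mM EDTA, 0.005% polysorbate 20); FGF-2 measured in HBS-EP with 300 mM NaCl. Kd is the average of at least duplicate measurements ± SD.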

[11] = system: HUVEC; test: Antiangiogenic activity in VEGF-stimulated HUVEC cells after 72 hrs by CellTiter assay; assay type: functional, cell-based; settings: Homo sapiens
[12] = target: Fibroblast growth factor 1 (Homo sapiens, UniProt P05230); test: Binding affinity to FGF-1 by surface plasmon resonance assay; outline: as §1
[13] = system: HUVEC; test: Antiangiogenic activity in FGF1-stimulated HUVEC cells after 72 hrs by CellTiter assay; assay type: functional, cell-based; settings: Homo sapiens

Fibroblast growth factor 2, sequence (P09038 143-288 limits assumed): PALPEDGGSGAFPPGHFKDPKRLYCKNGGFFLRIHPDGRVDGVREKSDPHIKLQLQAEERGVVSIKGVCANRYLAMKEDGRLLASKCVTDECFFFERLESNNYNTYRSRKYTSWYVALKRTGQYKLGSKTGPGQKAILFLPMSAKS
Fibroblast growth factor 1, sequence (P05230 whole entry): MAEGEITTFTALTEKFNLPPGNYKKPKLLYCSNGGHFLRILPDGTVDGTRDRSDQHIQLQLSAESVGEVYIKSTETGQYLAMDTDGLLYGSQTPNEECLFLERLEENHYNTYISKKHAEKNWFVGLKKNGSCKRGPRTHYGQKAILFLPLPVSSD

| SMILES | pIC50 [1] | APTT [2] [s] | Activity [3] | Activity [4] | inhibition at 10 µM [5] [%] | Activity [6] | Time [7] [s] | pKd [8] | pKi [9] | pKd [10] | pIC50 [11] | pKd [12] | pIC50 [13] |
| --- | --- | --- | --- | --- | --- | --- | --- | --- | --- | --- | --- | --- | --- |
| CCCCCCCCCCCCCCCCCC(=O)NCCCO[C@@H]1O[C@H](COS(=O)(=O)[O-])[C@@H](O[C@H]2O[C@H](COS(=O)(=O)[O-])[C@@H](O[C@H]3O[C@H](COS(=O)(=O)[O-])[C@@H](O[C@H]4O[C@H](COS(=O)(=O)[O-])[C@@H](OS(=O)(=O)[O-])[C@H](OS(=O)(=O)[O-])[C@H]4OS(=O)(=O)[O-])[C@H](OS(=O)(=O)[O-])[C@H]3OS(=O)(=O)[O-])[C@H](OS(=O)(=O)[O-])[C@H]2OS(=O)(=O)[O-])[C@H](OS(=O)(=O)[O-])[C@H]1OS(=O)(=O)[O-].[Na+].[Na+].[Na+].[Na+].[Na+].[Na+].[Na+].[Na+].[Na+].[Na+].[Na+].[Na+].[Na+] | 6.10 | 65.8 | Active | Active | > 80 | Active | 32.2 | 7.85 |  |  |  |  |  |
| CC(C)CCC[C@@H](C)[C@H]1CC[C@H]2[C@@H]3CC[C@H]4C[C@@H](O[C@H]5O[C@H](COS(=O)(=O)[O-])[C@@H](OS(=O)(=O)[O-])[C@H](OS(=O)(=O)[O-])[C@@H]5O[C@H]5O[C@H](COS(=O)(=O)[O-])[C@@H](OS(=O)(=O)[O-])[C@H](O[C@H]6O[C@H](COS(=O)(=O)[O-])[C@@H](OS(=O)(=O)[O-])[C@H](OS(=O)(=O)[O-])[C@@H]6OS(=O)(=O)[O-])[C@@H]5OS(=O)(=O)[O-])CC[C@]4(C)[C@H]3CC[C@]12C.[Na+].[Na+].[Na+].[Na+].[Na+].[Na+].[Na+].[Na+].[Na+].[Na+] | 5.64 | 50.7 | Active | Active |  | Active | 27.3 | 6.50 | 8.19 | 6.20 | 6.00 | 7.73 | 5.36 |
| CC(C)CCC[C@@H](C)[C@H]1CC[C@H]2[C@@H]3CC[C@H]4C[C@@H](OCc5cn([C@@H]6O[C@H](COS(=O)(=O)[O-])[C@@H](O[C@@H]7O[C@H](COS(=O)(=O)[O-])[C@H](OS(=O)(=O)[O-])[C@H](OS(=O)(=O)[O-])[C@H]7OS(=O)(=O)[O-])[C@H](OS(=O)(=O)[O-])[C@H]6OS(=O)(=O)[O-])nn5)CC[C@]4(C)[C@H]3CC[C@]12C.[Na+].[Na+].[Na+].[Na+].[Na+].[Na+].[Na+] | 5.61 | 39.6 | Active | Active |  | Active | 25.3 | 5.80 | 7.52 | 5.74 | 5.58 | 6.21 | 5.57 |
| CC(=O)O[C@H]1C[C@H]2[C@@H](CC[C@H]3C[C@@H](OS(=O)(=O)[O-])CC[C@@]32C)[C@@H]2CC[C@H]([C@H](C)CCC(=O)N[C@@H]3O[C@H](COS(=O)(=O)[O-])[C@@H](O[C@H]4O[C@H](COS(=O)(=O)[O-])[C@@H](O[C@H]5O[C@H](COS(=O)(=O)[O-])[C@@H](O[C@H]6O[C@H](COS(=O)(=O)[O-])[C@@H](OS(=O)(=O)[O-])[C@H](OS(=O)(=O)[O-])[C@H]6OS(=O)(=O)[O-])[C@H](OS(=O)(=O)[O-])[C@H]5OS(=O)(=O)[O-])[C@H](OS(=O)(=O)[O-])[C@H]4OS(=O)(=O)[O-])[C@H](OS(=O)(=O)[O-])[C@H]3OS(=O)(=O)[O-])[C@@]12C.[Na+].[Na+].[Na+].[Na+].[Na+].[Na+].[Na+].[Na+].[Na+].[Na+].[Na+].[Na+].[Na+].[Na+] | < 4.30 | 41 | Active | Active |  | Active | 26.8 | 8.10 | 7.70 | 7.30 | < 4.30 | 8.90 | < 4.30 |
| CC(C)CCC[C@@H](C)[C@H]1CC[C@H]2[C@@H]3CC[C@H]4C[C@@H](O[C@@H]5O[C@H](COS(=O)(=O)[O-])[C@@H](O[C@H]6O[C@H](COS(=O)(=O)[O-])[C@@H](O[C@H]7O[C@H](COS(=O)(=O)[O-])[C@@H](OS(=O)(=O)[O-])[C@H](OS(=O)(=O)[O-])[C@H]7OS(=O)(=O)[O-])[C@H](OS(=O)(=O)[O-])[C@H]6OS(=O)(=O)[O-])[C@H](OS(=O)(=O)[O-])[C@H]5OS(=O)(=O)[O-])CC[C@]4(C)[C@H]3CC[C@]12C.[Na+].[Na+].[Na+].[Na+].[Na+].[Na+].[Na+].[Na+].[Na+].[Na+] | 5.64 | 51.6 | Active | Active |  | Active | 29.2 | 6.72 | 8.04 | 6.26 | 5.80 | 7.61 | 5.60 |
| CC(C)CCC[C@@H](C)[C@H]1CC[C@H]2[C@@H]3CC[C@H]4C[C@@H](O[C@H]5O[C@H](COS(=O)(=O)[O-])[C@@H](OS(=O)(=O)[O-])[C@H](O[C@H]6O[C@H](COS(=O)(=O)[O-])[C@@H](OS(=O)(=O)[O-])[C@H](O[C@H]7O[C@H](COS(=O)(=O)[O-])[C@@H](OS(=O)(=O)[O-])[C@H](OS(=O)(=O)[O-])[C@@H]7OS(=O)(=O)[O-])[C@@H]6OS(=O)(=O)[O-])[C@@H]5OS(=O)(=O)[O-])CC[C@]4(C)[C@H]3CC[C@]12C.[Na+].[Na+].[Na+].[Na+].[Na+].[Na+].[Na+].[Na+].[Na+].[Na+] | 5.74 | 58.5 | Active | Active |  | Active | 24.2 | 7.05 | 7.98 | 6.31 | 5.77 | 7.80 | 5.60 |
| CC(C)CCC[C@@H](C)[C@H]1CC[C@H]2[C@@H]3CC[C@H]4C[C@@H](OCc5cn(CCCO[C@H]6O[C@H](COS(=O)(=O)[O-])[C@@H](OS(=O)(=O)[O-])[C@H](OS(=O)(=O)[O-])[C@@H]6O[C@H]6O[C@H](COS(=O)(=O)[O-])[C@@H](OS(=O)(=O)[O-])[C@H](O[C@H]7O[C@H](COS(=O)(=O)[O-])[C@@H](OS(=O)(=O)[O-])[C@H](O[C@H]8O[C@H](COS(=O)(=O)[O-])[C@@H](OS(=O)(=O)[O-])[C@H](O[C@H]9O[C@H](COS(=O)(=O)[O-])[C@@H](OS(=O)(=O)[O-])[C@H](OS(=O)(=O)[O-])[C@@H]9OS(=O)(=O)[O-])[C@@H]8OS(=O)(=O)[O-])[C@@H]7OS(=O)(=O)[O-])[C@@H]6OS(=O)(=O)[O-])nn5)CC[C@]4(C)[C@H]3CC[C@]12C.[Na+].[Na+].[Na+].[Na+].[Na+].[Na+].[Na+].[Na+].[Na+].[Na+].[Na+].[Na+].[Na+].[Na+].[Na+].[Na+] | 6.41 | 63.3 | Active | Active |  | Active | 29.6 | 8.98 | 8.26 | 7.41 | 6.66 | 9.62 | 6.00 |
